Measured values pooled from the literature.
Lines come from different studies, so protocols differ. Values after ≈ are worked out from the molar mass of the structure shown.
Read-out: microbial growth

SMILES	organism	test	system	MIC [mg/L]
CN(C)[C@@H]1C(O)=C(C(N)=O)C(=O)[C@@]2(O)C(O)=C3C(=O)c4c(O)cccc4[C@@](C)(O)[C@H]3C[C@@H]12	Enterobacter cloacae	broth dilution	ATCC13047	2 (≈ 4.5 µM)
Cc1ccc(N=Nc2c(N)nn3c(-c4ccco4)cc(-c4ccc(OCc5ccccc5)cc4)nc23)cc1	Enterobacter cloacae	–	ATCC23355	31.3 (≈ 62.5 µM)
CCCCCCC#Cc1cncc(-c2nnc(SCc3cc(C(F)(F)F)cc(C(F)(F)F)c3)n2CCCN)c1	Enterobacter cloacae	broth dilution	DSM30054	> 64
COc1ccc(N=Nc2c(N)nn3c(-c4ccc(Cl)cc4Cl)cc(-c4ccc(OCc5ccccc5)cc4)nc23)cc1	Enterobacter cloacae	–	ATCC23355	62.5 (≈ 105 µM)
CC[C@H]1OC(=O)[C@H](C)[C@@H](O[C@H]2C[C@@](C)(OC)[C@@H](O)[C@H](C)O2)[C@H](C)[C@@H](O[C@@H]2O[C@H](C)C[C@H](N(C)C)[C@H]2O)[C@](C)(O)C[C@@H](C)CN(C)[C@H](C)[C@@H](O)[C@]1(C)O	Enterobacter cloacae	broth dilution	ATCC13047	4 (≈ 5.34 µM)
CCCCCCC#Cc1cncc(-c2nnc(SCc3cc([N+](=O)[O-])cc([N+](=O)[O-])c3)n2C2CCNCC2)c1	Enterobacter cloacae	broth dilution	DSM30054	> 64
Cc1ccc(N=Nc2c(N)nn3c(-c4ccc(C)cc4)cc(-c4ccc(OCc5ccccc5)cc4)nc23)cc1	Enterobacter cloacae	–	ATCC23355	15.6 (≈ 29.7 µM)
Cc1ccc2[nH]nc(-c3nnc(Nc4cc(Cl)cc(Br)c4)s3)c2c1	Serratia marcescens	–	ATCC8100	250 (≈ 595 µM)
CCCCCCC#Cc1cncc(-c2nnc(SCc3ccc(Cl)cc3)n2CCCN)c1	Enterobacter cloacae	broth dilution	DSM30054	> 64
COc1ccc(N=Nc2c(N)nn3c(-c4ccco4)cc(-c4ccc(OCc5ccccc5)cc4)nc23)cc1	Enterobacter cloacae	–	ATCC23355	7.81 (≈ 15.1 µM)
Cc1cc(Nc2nnc(-c3n[nH]c4ccc(C)cc34)s2)cc([N+](=O)[O-])c1	Serratia marcescens	–	ATCC8100	198 (≈ 540 µM)
Cc1ccc(-c2cc(-c3ccc(OCc4ccccc4)cc3)nc3c(N=Nc4ccc(F)cc4)c(N)nn23)cc1	Enterobacter cloacae	–	ATCC23355	31.3 (≈ 59.2 µM)
Cc1ccc2[nH]nc(-c3nnc(Nc4ccc(Cl)c(Br)c4)s3)c2c1	Serratia marcescens	–	ATCC8100	270 (≈ 641 µM)
CCCCCCC#Cc1cncc(-c2nnc(SCc3ccc([N+](=O)[O-])o3)n2CCCN)c1	Enterobacter cloacae	broth dilution	DSM30054	> 64
CNC(C)C1CCC(N)C(OC2C(N)CC(N)C(OC3OCC(C)(O)C(NC)C3O)C2O)O1 (stereo not shown)	Enterobacter cloacae	broth dilution	ATCC13047	4 (≈ 8.38 µM)
Cc1ccc2[nH]nc(-c3nnc(Nc4ccc(Cl)c(Cl)c4)s3)c2c1	Serratia marcescens	–	ATCC8100	110 (≈ 292 µM)
